Experimental data from PubChem BioAssay AID1019 (Sanford-Burnham Center for Chemical Genomics, 2008).
Screen size: about 190,000 compounds; fewer than 10 were called active.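 Rule for the calls: active = over 50% inhibition of intestinal alkaline phosphatase at 20 µM in the single-dose screen; inactive = the rest.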 The list is a sample of the results.

Test system: alkaline phosphatase, intestinal [Bos taurus]
Experiment: bovine intestinal alkaline phosphatase inhibitors, primary screen, selectivity assay for TNAP inhibitor project, biochemical, bovine IAP, CDP-star luminescence (AID 1019)
Conditions: purified bovine IAP, 30 min, at 20 µM, active compounds read high
In short: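 Assay system: bovine IAP enzyme; medium: DEA buffer 100 mM, pH 9.8, with MgCl2 1.0 mM, ZnCl2 0.02 mM; doses: 20 µM single dose; incubation: enzyme reaction for 30 min at room temperature; detection: CDP-star luminescence signal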

inhibition, inactive:
Cn1cccc1C(C#N)c1ccccc1C#N (stereo not given) -10.8%
Cc1ccc(NC(=S)N(Cc2ccco2)C(C)c2cccs2)cc1 (stereo not given) 34.5%
NC1=C([N+](=O)[O-])C(c2ccccc2)C2=C(CCCC2=O)O1 (stereo not given) 3.7%
COc1ccccc1Oc1ccc(N/C=C2/CCCC2=O)cc1 20.1%
CC(=O)Nc1nc(N(C)C)nc(N(C)C)n1 4.4%
CC(=O)c1ccc(N=C2SCCCN2C(=O)C2CCCCC2)cc1 24.2%
COc1ccccc1N1CCN(CC(=O)NCCc2ccc(S(N)(=O)=O)cc2)CC1 -0.9%
Oc1ccc(/C=N/Nc2ccc(C(F)(F)F)cn2)cc1O -26.9%
COc1ccc(OC)c(C2C3=C(N=c4s/c(=C\c5cccc(O)c5)c(=O)n42)c2ccccc2CC3)c1 (stereo not given) 0.5%
COc1ccc(NC(=O)C(C)SCc2ccccc2)cc1 (stereo not given) -24.1%
CN(c1ccccc1)S(=O)(=O)c1ccc(Cl)c(C(=O)OCC(=O)N2CCOCC2)c1 0.4%
CC(NCc1nc2ccccc2n1C)C12CC3CC(CC(C3)C1)C2 (stereo not given) 1%
CCN(CC)S(=O)(=O)c1cc([N+](=O)[O-])ccc1N=Nc1c(O)n(C)c2ccccc12 -5.1%
Cc1cccc(CN2CCN(Cc3cnn(-c4ccccc4F)c3)CC2CCO)n1 (stereo not given) -15.4%
O=[N+]([O-])c1ccccc1N/N=C1\CCc2ccccc21 14.9%
CCc1ccc(C(=O)OCC(=O)Nc2cccc(S(=O)(=O)NC3=NCCCCC3)c2)cc1 7.2%
O=C(COC(=O)c1cc(-c2cccs2)nn1-c1ccccc1)Nc1cc([N+](=O)[O-])ccc1Cl -4.8%
Cc1ccc(C2=NN(C(=O)COc3ncnc4ccccc34)C(c3ccco3)C2)cc1 (stereo not given) -8.2%
COC(=O)c1cc(NC(=O)c2cccnc2)ccc1N1CCOCC1 0.2%
COc1ccc(S(=O)(=O)NC(C)C)cc1C(=O)NC1CCCCC1 7.7%
COc1ccccc1NC(=O)C[n+]1ccccc1 5.8%
Cc1cc(/C=C2/SC(=O)N(CC(=O)N3CCCC3)C2=O)ccc1N1CCOCC1 2.3%
COc1ccc(CCNC(=O)Cn2c(=O)n(CC3CCCO3)c(=O)c3ccccc32)cc1OC (stereo not given) -3.9%
N#C/C(=C\C1=C(N2CCOCC2)C(=C\c2ccccc2)/CC1)C(=O)Nc1ccccc1F 5.9%
CC1CN/C(=C\C(=O)c2ccc(Br)cc2)C(=O)N1 (stereo not given) 12.9%
COc1ccc(/C=C(\C#N)C(=O)ONC2=NCCCCC2)cc1 -2%
Cc1ncoc1C(=O)N1CCCC(C(=O)c2ccc3c4c(cccc24)CC3)C1 (stereo not given) 8.3%
COC(=O)c1nc(NC(=O)c2ccc(F)cc2)n[nH]1 8.8%
CC1(C)CC(=O)c2cnc3nc4ccccc4n3c2C1 7.1%
CCOc1c(CNCc2ccc(C(=O)O)cc2)cccc1OC -5.7%
Cc1cc(C(C)(C)C)cc(S(=O)(=O)Nc2ccc(C(=O)O)cc2)c1C -15.7%
Cc1c(NC(=O)CSc2nnnn2-c2ccc(C(=O)O)cc2)c(=O)n(-c2ccccc2)n1C 6%
CC(C)(C)c1cnnn1-c1ccc([N+](=O)[O-])cc1 3.1%
CCCCCCCCCOC1OC(CO)C(O)C(O)C1NC(C)=O (stereo not given) -0.5%
COc1ccc(CCNC(=O)CN(c2ccccc2)S(C)(=O)=O)cc1 -4%
CCCc1nc2c([nH]1)C(c1cccnc1)C(C#N)=C(N)O2 (stereo not given) 8.5%
CC(OC(=O)CCc1nc(=O)c2ccccc2n1C)C(=O)NCc1ccc2c(c1)OCO2 (stereo not given) -9.4%
O=c1[nH]c(=S)[nH]c2[nH]c(=S)[nH]c12 18.7%
CC(C)N(Cc1nc(-c2ccc3c(c2)OCO3)no1)CC1CCC(=O)N1 (stereo not given) 2.1%
O=C(NC1CC1)c1ccc(-c2ccccc2)cc1 -4.4%
O=C(O)CSCC(=O)Nc1ccc(C(F)(F)F)cc1 3.8%
COc1cc(OC)cc(C(=O)NCC(=O)OCc2csc(-c3ccccc3)n2)c1 1.4%
CNc1nccc(-c2ccc(Cl)cc2)c1C#N -1.9%
O=C(c1ccc(C(F)(F)F)cc1)C1CCCN(C(=O)c2csnn2)C1 (stereo not given) 9.5%
CN1C(=O)/C(=C/c2ccco2)SC1=Nc1cccc(C(=O)O)c1 -5.3%
COC(=O)CCC(=O)N1CCCC(CO)(Cc2ccccc2)C1 (stereo not given) 6.2%
CCN(CC)CCN(C(=O)c1cccc([N+](=O)[O-])c1)c1nc2ccc(OC)cc2s1 4.9%
O=C(Nc1ccc([N+](=O)[O-])cc1)C1(c2ccccc2)CCOCC1 9.9%
Cc1noc(C)c1COc1cccc(C(=O)Nc2cccnc2)c1 -7.5%
CC(C)CCNC(=O)c1cccnc1Sc1ccccc1 -6.1%
Brc1ccc(C2CC(c3ccccc3)=Nc3ccccc3N2)cc1 (stereo not given) 7.5%
Cc1ccc(C)c(Cn2nnc3c(=O)[nH]c(C(=O)Nc4ccc(F)cc4)nc32)c1 2.7%
COc1ccccc1CN(C)C(=O)C1(c2ccc(Cl)cc2)CC1 11.2%
COCCNC(=S)Nc1cc(S(=O)(=O)N2CCOCC2)ccc1N1CCCCC1 -0.2%
COc1ccc(S(=O)(=O)N2CCN(C(=O)c3cc(C)oc3C)CC2)cc1 4.3%
Cc1ccc(NC(=O)c2oc3ccccc3c2C)c([N+](=O)[O-])c1 21.2%
Clc1ccc(-c2cc(C3CCNCC3)[nH]n2)c(Cl)c1 1%
COc1cccc(NC(=O)C(Sc2nnnn2C)c2ccccc2)c1 (stereo not given) -2.3%
CCC1SC(CC)C(=O)N(CC(=O)NC2CCCCC2)C1=O (stereo not given) 11.7%
O=C(CCc1[nH]c2ccccc2c1Sc1ccccc1)N(CCO)CCO 14.8%
Cc1ccc(S(=O)(=O)N(Cc2ccc(Cl)cc2)c2ccccc2C(=O)NCc2cccnc2)cc1 15.3%
O=C(C/C(=N\NC(=O)c1ccccc1Br)C(F)(F)F)c1cccs1 5.9%
Cc1ccc(C(=O)N2CCN(S(=O)(=O)N3CCOCC3)CC2)cc1 9%
CCc1cccc(C)c1NC(=O)COC(=O)Cc1ccsc1 -0.9%
O=C(CSc1nncs1)NC1CCCc2ccccc21 (stereo not given) -2.1%
Cc1ccc2nc(C)cc(N/N=C/c3ccc(F)cc3)c2c1 0.2%
O=C(COC(=O)Cn1cnc2ccccc2c1=O)NCC12CC3CC(CC(C3)C1)C2 12.5%
O=C1CCC(CCC(=O)N2CCCC(C(=O)c3ccc(Cl)cc3)C2)=NN1 (stereo not given) -3%
CCC(C)CN1CCC(CO)(Cc2ccccc2Cl)CC1 (stereo not given) -18.6%
COc1ccc(N2C(=O)C(Cc3ccccc3)NC2=S)cc1 (stereo not given) -2.9%
COc1ccc(-n2cnnc2SCC(=O)Nc2cccc([N+](=O)[O-])c2)cc1 8.1%
Cc1nc2scc(-c3cccs3)c2c(=O)n1N -37.2%
CCN(CC(=O)Nc1ccc(Cl)c(S(=O)(=O)N(C)C)c1)Cc1nc2ccccc2c(=O)[nH]1 -108%
COc1cc(C(=O)Nc2cc(C(F)(F)F)ccc2-n2cncn2)cc(OC)c1OC -1.7%
NS(=O)(=O)c1ccc(CCNC(=O)c2ccc(Cl)cc2[N+](=O)[O-])cc1 -14.5%
Cc1nc2ccccn2c1C(=O)NN=C1CCN(C)CC1 -6.8%
CC(=O)NNC1=Nc2ccccc2N(C)C(C)C1 (stereo not given) 26.5%
Clc1ccc(N/N=C/c2cccs2)nn1 -1.4%
Cc1cccc(CSc2ccc(-c3cccs3)nn2)c1 14.5%
COC(=O)c1c(NC(=O)c2c(Cl)cnn2C)sc(C)c1C 0.9%
O=C(NCc1cccs1)c1cc(-c2ccccn2)nc2ccc(Br)cc12 -9.8%
CC1CCN(C(=O)c2ccc(S(=O)(=O)Cc3cc(F)ccc3F)c([N+](=O)[O-])c2)CC1 18.6%
COc1ccc(CCN=C2SCC(=O)N2Cc2ccccc2)cc1OC 3.1%
COc1ccc(C(=O)NNC(=O)c2cc(C)[nH]n2)cc1 -38.6%
CCN(CC)CCN(C(=O)c1ccc(N2C(=O)CCC2=O)cc1)c1nc2cc3c(cc2s1)OCO3 -11.6%
CC(=O)Nc1ccc(C(=O)OCC(=O)Nc2ccc([N+](=O)[O-])cc2C(F)(F)F)cc1 34.7%
Cn1cc(CN2CCCCC2c2ccccn2)c(-c2ccc3c(c2)OCCO3)n1 (stereo not given) 6.3%
COc1ccc(C(=O)Nc2ccc(N3CCC(C)CC3)cc2)cc1Br -10.7%
O=C(CSc1ccccc1)Nc1cc(Cl)ccc1Oc1ccccc1 6.2%
N/C(Cc1ccc([N+](=O)[O-])cc1)=N\OC(=O)C1CCCCC1 -0.5%
CCCCS(=O)c1snnc1C (stereo not given) -11.4%
C[C@@H]1NC(=O)c2cc([N+](=O)[O-])cc(F)c2NCCC[C@@H](C(N)=O)NC(=O)[C@H](CC(N)=O)NC1=O 38.7%
CCN(CC)C(=O)Oc1ccc(OC(=O)N(CC)CC)cc1 -10.3%
CC(=O)NCC(=O)N(Cc1ccco1)C1(C(=O)NC2CCCC2)CCCCC1 3.8%
CCOC(=O)c1c(CN(C)C)n(-c2ccccc2)c2cc(Br)c(O)cc12 -6.7%
